Assay results: ChEMBL document CHEMBL1147483, “Novel p38 inhibitors with potent oral efficacy in several models of rheumatoid arthritis” (Bioorg Med Chem Lett, 2004)

What was measured:
[1] = tested on: Mus musculus; experiment: Inhibition of LPS induced TNF-alpha release in mice following p.o. administration.; format: functional; design: concentration or dose not given beside the values
Method in brief: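 LPS (20 mg/kg) given i.v. 1 h after dosing. Blood taken 1 h later; plasma TNF-α by mouse-specific ELISA. Reported as % inhibition or as ED50 (mg/kg p.o.).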

[2] = target: Mitogen-activated protein kinase 14 (Mus musculus, UniProt P47811); experiment: Inhibition of murine phosphorylated His-Mitogen-activated protein kinase p38 alpha.
[3] = species on record: Homo sapiens; experiment: Inhibition of LPS/IFN-gamma stimulated TNF-alpha release in human peripheral blood mononuclear cells after 3h of incubation.; format: functional, cell-based
Method in brief: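 Human PBMCs from healthy volunteers incubated with inhibitor and stimulated with LPS/IFN-γ for 3 h. TNF-α in supernatants measured by ELISA; IC50 derived.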

[4] = Oral bioavailability; format: ADME, organism-based; settings: rat, in vivo
[5] = Half life was determined; format: ADME, organism-based; settings: rat, in vivo
[6] = target: Cytochrome P450 2C9 (Homo sapiens, UniProt P11712); experiment: Inhibition of human cytochrome P450 2C9; format: ADME
[7] = target: Cytochrome P450 3A4 (Homo sapiens, UniProt P08684); experiment: Inhibition of human cytochrome P450 3A4; format: ADME
[8] = target: T1, Cytochrome P450 1A2 (Homo sapiens, UniProt P05177); experiment: Inhibition of human cytochrome P450 1A2; format: ADME
T1 sequence (P05177 whole entry): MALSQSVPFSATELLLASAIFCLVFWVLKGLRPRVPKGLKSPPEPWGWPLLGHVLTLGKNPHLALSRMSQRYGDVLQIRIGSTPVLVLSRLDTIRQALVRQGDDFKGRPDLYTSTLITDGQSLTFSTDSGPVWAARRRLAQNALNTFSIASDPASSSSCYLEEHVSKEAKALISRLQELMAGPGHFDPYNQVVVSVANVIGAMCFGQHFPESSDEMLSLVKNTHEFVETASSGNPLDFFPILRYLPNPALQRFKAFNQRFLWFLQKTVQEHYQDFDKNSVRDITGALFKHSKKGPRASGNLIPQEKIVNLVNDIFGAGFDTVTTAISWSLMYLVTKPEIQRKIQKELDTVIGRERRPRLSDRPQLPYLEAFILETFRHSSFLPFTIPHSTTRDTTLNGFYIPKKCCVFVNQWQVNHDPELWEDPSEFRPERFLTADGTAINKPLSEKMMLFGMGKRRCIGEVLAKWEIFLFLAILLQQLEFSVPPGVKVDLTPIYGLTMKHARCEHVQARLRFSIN

[9] = target: Mast/stem cell growth factor receptor Kit (Homo sapiens, UniProt P10721); experiment: Inhibition of human c-Kit kinase
Method in brief: (§1)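 In-house kinase selectivity panel against human kinases; IC50 (µM) determined.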

[10] = target: Cytochrome P450 2D6 (Homo sapiens, UniProt P10635); experiment: Inhibition of human cytochrome P450 2D6; format: ADME
[11] = target: Cyclin-dependent kinase 1 (Homo sapiens, UniProt P06493); experiment: Inhibition of human cyclin-dependent kinase 1; method in brief: as §1
[12] = target: Insulin-like growth factor 1 receptor (Homo sapiens, UniProt P08069); experiment: Inhibition of human insulin-like growth factor I receptor; method in brief: as §1
[13] = target: Hepatocyte growth factor receptor (Homo sapiens, UniProt P08581); experiment: Inhibition of human Met proto-oncogene tyrosine kinase
[14] = tested on: Mus musculus; experiment: Dose required to inhibit of LPS (20 mg/kg, injected i.v. 1 hr […] dosing) induced TNF-alpha release in mice upon oral administration; format: functional
[15] = target: Prostaglandin G/H synthase 1 (Homo sapiens, UniProt P23219); experiment: Inhibition of human prostaglandin G/H synthase 1, COX-1
[16] = target: RAF proto-oncogene serine/threonine-protein kinase (Homo sapiens, UniProt P04049); experiment: Inhibition of human RAF proto-oncogene serine/threonine-protein kinase; method in brief: as §1
[17] = tested on: Rattus norvegicus; experiment: Percent swelling of joints in rats immunized with Mycobacterium tuberculosis was determined on day 20 after 25 mg/kg peroral administration; format: functional; settings: route oral
Method in brief: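 Female Wistar rats (adjuvant-induced arthritis) immunized with Mycobacterium tuberculosis on day 0; compounds given orally at 25 mg/kg twice daily (2 × 25 mg/kg p.o. per day) from day 14 to day 20; joint swelling measured on day 20 and expressed as % swelling.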

[18] = target: Proto-oncogene tyrosine-protein kinase Src (Homo sapiens, UniProt P12931); experiment: Inhibition of human c-Src; method in brief: as §1
[19] = target: Mitogen-activated protein kinase 8 (Homo sapiens, UniProt P45983); experiment: Inhibition of human c-Jun N-terminal kinase 1; method in brief: as §1
[20] = target: Vascular endothelial growth factor receptor 2 (Homo sapiens, UniProt P35968); experiment: Inhibition of human vascular endothelial growth factor receptor 2; method in brief: as §1
[21] = target: Mitogen-activated protein kinase 9 (Homo sapiens, UniProt P45984); experiment: Inhibition of human c-Jun N-terminal kinase 2; method in brief: as §1
[22] = target: Tyrosine-protein kinase ABL1 (Homo sapiens, UniProt P00519); experiment: Inhibition of human c-Abl; method in brief: as §1
[23] = tested on: Rattus norvegicus; experiment: Dose required to inhibit bovine nasalseptum type II collagen induced arthritis in rats after administration on day 13; format: functional; settings: 312 h
Method in brief: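 Female WAG×BUF/F1 rats immunized intradermally with bovine nasal septum type II collagen in Freund's incomplete adjuvant; swelling starts ~10 days after immunization. Oral dosing once daily for 10 days, beginning day 13 when swelling was nearly maximal. ED50 (mg/kg p.o.) derived for inhibition of joint swelling.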

[24] = target: T2, Epidermal growth factor receptor (Homo sapiens, UniProt P00533); experiment: Inhibition of human Epidermal growth factor receptor, HER-1
[25] = target: T2, Epidermal growth factor receptor; experiment: Inhibition of human epidermal growth factor receptor

Sequence of Insulin-like growth factor 1 receptor (P08069 31-736 limits assumed): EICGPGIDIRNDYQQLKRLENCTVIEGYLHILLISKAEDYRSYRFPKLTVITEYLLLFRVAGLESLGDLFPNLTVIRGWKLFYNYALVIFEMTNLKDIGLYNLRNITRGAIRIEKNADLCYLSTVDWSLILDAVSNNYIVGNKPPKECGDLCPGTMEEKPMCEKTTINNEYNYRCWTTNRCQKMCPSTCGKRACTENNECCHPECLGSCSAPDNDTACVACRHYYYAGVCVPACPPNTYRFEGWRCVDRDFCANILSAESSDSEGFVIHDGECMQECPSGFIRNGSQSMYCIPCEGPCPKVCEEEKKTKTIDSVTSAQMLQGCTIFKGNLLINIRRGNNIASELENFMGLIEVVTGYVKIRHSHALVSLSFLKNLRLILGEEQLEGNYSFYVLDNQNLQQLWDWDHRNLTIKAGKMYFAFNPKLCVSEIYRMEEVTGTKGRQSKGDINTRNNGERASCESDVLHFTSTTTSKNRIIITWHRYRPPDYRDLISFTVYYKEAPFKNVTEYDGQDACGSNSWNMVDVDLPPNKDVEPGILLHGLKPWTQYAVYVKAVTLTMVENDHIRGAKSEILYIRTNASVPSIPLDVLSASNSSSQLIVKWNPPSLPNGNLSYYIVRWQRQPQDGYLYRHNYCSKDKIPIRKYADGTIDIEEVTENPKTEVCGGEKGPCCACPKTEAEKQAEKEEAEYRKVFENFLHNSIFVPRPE
Sequence of Insulin-like growth factor 1 receptor (P08069 741-1367 limits assumed): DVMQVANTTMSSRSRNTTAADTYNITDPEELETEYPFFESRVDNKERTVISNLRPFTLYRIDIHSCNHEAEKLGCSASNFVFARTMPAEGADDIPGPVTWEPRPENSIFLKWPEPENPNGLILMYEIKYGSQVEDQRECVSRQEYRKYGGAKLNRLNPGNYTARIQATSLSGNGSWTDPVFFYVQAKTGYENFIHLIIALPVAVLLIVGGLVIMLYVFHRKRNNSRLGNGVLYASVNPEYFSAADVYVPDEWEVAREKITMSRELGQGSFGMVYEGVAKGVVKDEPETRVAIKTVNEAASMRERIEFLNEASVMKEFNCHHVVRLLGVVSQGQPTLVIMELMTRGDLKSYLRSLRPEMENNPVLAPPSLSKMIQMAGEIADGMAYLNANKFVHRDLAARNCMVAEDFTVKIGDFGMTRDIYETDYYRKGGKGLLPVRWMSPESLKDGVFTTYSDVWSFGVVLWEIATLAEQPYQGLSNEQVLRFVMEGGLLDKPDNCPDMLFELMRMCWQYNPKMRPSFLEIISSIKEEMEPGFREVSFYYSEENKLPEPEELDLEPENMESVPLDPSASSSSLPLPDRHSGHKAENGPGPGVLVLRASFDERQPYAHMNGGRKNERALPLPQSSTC
Sequence of Cytochrome P450 3A4 (P08684 whole entry): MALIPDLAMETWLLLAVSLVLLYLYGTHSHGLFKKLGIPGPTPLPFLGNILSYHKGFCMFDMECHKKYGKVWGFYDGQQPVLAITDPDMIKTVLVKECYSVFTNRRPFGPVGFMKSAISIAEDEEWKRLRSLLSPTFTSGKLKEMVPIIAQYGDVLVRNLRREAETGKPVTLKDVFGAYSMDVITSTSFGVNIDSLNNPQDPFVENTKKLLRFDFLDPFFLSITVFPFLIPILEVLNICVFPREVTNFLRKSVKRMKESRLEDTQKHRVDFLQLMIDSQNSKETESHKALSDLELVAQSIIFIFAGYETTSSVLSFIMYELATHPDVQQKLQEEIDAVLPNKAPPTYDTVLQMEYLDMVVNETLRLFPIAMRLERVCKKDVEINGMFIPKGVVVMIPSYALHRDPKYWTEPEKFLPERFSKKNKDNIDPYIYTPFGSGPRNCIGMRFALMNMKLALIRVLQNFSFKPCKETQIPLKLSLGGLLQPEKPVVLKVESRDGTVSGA
Sequence of Vascular endothelial growth factor receptor 2 (P35968 whole entry): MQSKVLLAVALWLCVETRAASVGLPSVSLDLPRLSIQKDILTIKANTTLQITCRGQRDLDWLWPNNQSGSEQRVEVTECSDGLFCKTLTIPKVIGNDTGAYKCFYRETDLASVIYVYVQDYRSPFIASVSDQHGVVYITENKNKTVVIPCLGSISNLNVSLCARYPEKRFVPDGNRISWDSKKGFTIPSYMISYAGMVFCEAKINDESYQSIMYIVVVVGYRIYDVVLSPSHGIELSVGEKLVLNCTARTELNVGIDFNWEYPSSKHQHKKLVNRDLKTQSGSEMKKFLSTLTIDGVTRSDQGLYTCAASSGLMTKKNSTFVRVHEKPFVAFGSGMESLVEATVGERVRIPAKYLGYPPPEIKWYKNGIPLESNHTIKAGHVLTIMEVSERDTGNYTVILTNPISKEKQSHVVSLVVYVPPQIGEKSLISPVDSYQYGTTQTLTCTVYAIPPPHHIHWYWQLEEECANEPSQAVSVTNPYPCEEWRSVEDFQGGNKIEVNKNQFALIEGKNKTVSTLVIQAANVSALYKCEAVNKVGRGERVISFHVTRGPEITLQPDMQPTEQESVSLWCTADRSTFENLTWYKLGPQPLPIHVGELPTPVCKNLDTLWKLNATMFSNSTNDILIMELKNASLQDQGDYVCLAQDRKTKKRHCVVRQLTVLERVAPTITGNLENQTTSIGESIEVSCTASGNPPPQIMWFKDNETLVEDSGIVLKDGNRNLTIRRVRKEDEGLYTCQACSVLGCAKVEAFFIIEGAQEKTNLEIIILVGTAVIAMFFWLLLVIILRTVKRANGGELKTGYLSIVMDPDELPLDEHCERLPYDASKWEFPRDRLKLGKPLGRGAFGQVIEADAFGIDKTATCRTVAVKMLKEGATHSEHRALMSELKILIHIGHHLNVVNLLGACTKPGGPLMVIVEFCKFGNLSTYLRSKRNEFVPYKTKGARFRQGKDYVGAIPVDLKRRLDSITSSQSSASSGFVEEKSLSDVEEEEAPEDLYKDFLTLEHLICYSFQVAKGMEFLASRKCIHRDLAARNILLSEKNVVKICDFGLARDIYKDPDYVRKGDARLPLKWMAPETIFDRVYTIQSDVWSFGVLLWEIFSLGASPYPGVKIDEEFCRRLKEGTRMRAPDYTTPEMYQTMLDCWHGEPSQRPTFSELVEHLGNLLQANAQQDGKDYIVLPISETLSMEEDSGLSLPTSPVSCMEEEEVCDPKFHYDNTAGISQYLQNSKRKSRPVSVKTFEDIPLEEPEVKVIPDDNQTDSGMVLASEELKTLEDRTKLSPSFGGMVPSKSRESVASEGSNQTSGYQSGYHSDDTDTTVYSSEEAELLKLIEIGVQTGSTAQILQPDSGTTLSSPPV
Sequence of Cytochrome P450 2C9 (P11712 whole entry): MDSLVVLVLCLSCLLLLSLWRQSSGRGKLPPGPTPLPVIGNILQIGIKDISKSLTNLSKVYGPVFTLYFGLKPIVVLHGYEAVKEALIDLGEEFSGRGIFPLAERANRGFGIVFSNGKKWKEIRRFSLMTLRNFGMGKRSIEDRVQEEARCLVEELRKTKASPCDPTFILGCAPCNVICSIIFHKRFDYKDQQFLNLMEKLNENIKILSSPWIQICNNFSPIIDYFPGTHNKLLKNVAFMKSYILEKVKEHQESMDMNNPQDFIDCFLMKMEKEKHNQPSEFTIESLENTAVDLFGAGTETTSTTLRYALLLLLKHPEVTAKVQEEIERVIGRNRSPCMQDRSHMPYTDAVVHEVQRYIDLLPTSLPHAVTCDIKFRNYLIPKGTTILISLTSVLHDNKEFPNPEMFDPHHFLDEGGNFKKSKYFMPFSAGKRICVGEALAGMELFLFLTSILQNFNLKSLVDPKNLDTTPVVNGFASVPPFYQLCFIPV
Sequence of Tyrosine-protein kinase ABL1 (P00519 whole entry): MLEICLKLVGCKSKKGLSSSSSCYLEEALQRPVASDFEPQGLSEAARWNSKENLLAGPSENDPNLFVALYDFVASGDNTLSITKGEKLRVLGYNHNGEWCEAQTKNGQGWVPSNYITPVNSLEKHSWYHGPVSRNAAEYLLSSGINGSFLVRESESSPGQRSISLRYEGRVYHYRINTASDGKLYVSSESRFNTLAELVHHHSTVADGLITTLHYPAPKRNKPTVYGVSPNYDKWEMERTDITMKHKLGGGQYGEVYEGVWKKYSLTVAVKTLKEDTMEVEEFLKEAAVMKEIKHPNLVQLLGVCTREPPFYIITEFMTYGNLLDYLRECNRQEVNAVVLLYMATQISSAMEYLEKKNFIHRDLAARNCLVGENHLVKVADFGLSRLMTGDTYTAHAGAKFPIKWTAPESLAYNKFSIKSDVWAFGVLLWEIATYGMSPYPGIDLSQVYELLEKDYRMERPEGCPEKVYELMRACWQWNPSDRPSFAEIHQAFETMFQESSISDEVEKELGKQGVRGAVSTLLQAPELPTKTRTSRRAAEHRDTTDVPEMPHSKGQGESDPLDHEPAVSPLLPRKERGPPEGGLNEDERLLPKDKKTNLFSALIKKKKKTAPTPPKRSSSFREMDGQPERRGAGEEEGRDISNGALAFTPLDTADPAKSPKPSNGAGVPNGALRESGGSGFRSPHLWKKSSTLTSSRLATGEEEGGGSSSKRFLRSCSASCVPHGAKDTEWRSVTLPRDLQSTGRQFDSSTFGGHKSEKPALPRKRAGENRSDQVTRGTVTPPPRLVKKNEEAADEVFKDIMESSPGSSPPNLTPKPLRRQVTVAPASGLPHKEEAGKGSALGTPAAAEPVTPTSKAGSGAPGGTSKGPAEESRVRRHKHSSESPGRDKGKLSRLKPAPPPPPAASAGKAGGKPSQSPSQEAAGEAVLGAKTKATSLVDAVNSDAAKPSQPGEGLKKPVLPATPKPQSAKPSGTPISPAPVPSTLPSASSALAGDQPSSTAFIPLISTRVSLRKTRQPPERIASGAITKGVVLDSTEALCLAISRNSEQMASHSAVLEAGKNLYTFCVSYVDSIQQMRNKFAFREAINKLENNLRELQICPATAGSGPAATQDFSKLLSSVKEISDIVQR

Fc1ccc(-c2nc(C3CCNCC3)cn2-c2ccnc(NC3CCCCC3)n2)cc1
Inhibition [1]: 29% | IC50 [2]: 5 nM | IC50 [3]: 0.8 nM

CN1CCC(O)(c2nc(-c3ccc(F)cc3)c(-c3ccncc3)s2)CC1
IC50 [3]: 145 nM

CN1CCN(c2ccc3c(n2)nc(-c2ccc(F)cc2)n3-c2ccnc(NC3CCCC3)n2)CC1
bioavailability [4]: 72.8% | half-life [5]: 4.1 h | IC50 [6]: > 2000 nM | IC50 [7]: > 2000 nM | IC50 [8]: > 2000 nM | IC50 [9]: > 10000 nM | IC50 [10]: > 2000 nM | IC50 [11]: > 10000 nM | IC50 [12]: > 10000 nM | IC50 [13]: > 10000 nM | ED50 [14]: 1.41 mg/kg | Inhibition [1]: 94% | IC50 [2]: 15 nM | IC50 [15]: > 80000 nM | IC50 [16]: > 10000 nM | Swelling [17]: 55% | IC50 [18]: > 10000 nM | IC50 [19]: 1500 nM | IC50 [20]: > 10000 nM | IC50 [21]: 47 nM | IC50 [22]: > 10000 nM | IC50 [3]: 1 nM | ED50 [23]: 4.22 mg/kg

C[C@H](Nc1cc(-c2oc(C3(O)CCN(C)CC3)nc2-c2ccc(F)cc2)ccn1)c1ccccc1
Inhibition [1]: 21% | IC50 [2]: 9 nM | IC50 [3]: 3 nM

CN1CCC(O)(c2nc(-c3ccc(F)cc3)c(-c3ccncc3)o2)CC1
IC50 [3]: 180 nM

C[C@H](Nc1nccc(-c2[nH]c(C3(O)CCN(C)CC3)nc2-c2ccc(F)cc2)n1)c1ccccc1
bioavailability [4]: 10% | Inhibition [1]: 83% | IC50 [2]: 2 nM | IC50 [3]: 0.1 nM

C[C@H](Nc1cc(-c2sc(C3CCN(C)CC3)nc2-c2ccc(F)cc2)ccn1)c1ccccc1
bioavailability [4]: 20.3% | half-life [5]: 12.5 h | IC50 [6]: > 2000 nM | IC50 [7]: > 2000 nM | IC50 [8]: > 2000 nM | IC50 [9]: > 10000 nM | IC50 [10]: > 2000 nM | IC50 [11]: > 10000 nM | IC50 [24]: 1100 nM | IC50 [25]: 700 nM | IC50 [12]: > 10000 nM | IC50 [13]: > 10000 nM | ED50 [14]: 2.06 mg/kg | Inhibition [1]: 88% | IC50 [2]: 18 nM | IC50 [15]: > 80000 nM | IC50 [16]: 2100 nM | Swelling [17]: 57% | IC50 [18]: 8000 nM | IC50 [19]: 1900 nM | IC50 [20]: 1700 nM | IC50 [21]: 261 nM | IC50 [22]: > 10000 nM | IC50 [3]: 0.6 nM | ED50 [23]: 7 mg/kg

CN1CCC(O)(c2cn(-c3ccnc(NC4CCCC4)n3)c(-c3cccc(C(F)(F)F)c3)n2)CC1
bioavailability [4]: 23.2% | half-life [5]: 3.5 h | IC50 [6]: > 2000 nM | IC50 [7]: > 2000 nM | IC50 [8]: > 2000 nM | IC50 [9]: > 10000 nM | IC50 [10]: > 2000 nM | IC50 [11]: > 10000 nM | IC50 [12]: > 10000 nM | ED50 [14]: 1.07 mg/kg | Inhibition [1]: 94% | IC50 [2]: 29 nM | IC50 [15]: > 80000 nM | Swelling [17]: 58% | IC50 [18]: > 10000 nM | IC50 [19]: > 10000 nM | IC50 [20]: > 10000 nM | IC50 [21]: 4660 nM | IC50 [22]: > 10000 nM | IC50 [3]: 1 nM | ED50 [23]: 9.51 mg/kg

C[C@H](Nc1cc(-c2sc(C3(O)CCN(C)CC3)nc2-c2ccc(F)cc2)ccn1)c1ccccc1
Inhibition [1]: 94% | IC50 [2]: 5 nM | IC50 [3]: 1 nM

FC(F)(F)c1cccc(-c2nc(C3CCNCC3)cn2-c2ccnc(NC3CCCCC3)n2)c1
Inhibition [1]: 77% | IC50 [2]: 8 nM | IC50 [3]: 2 nM

CN1CCC(O)(c2nc(-c3ccc(F)cc3)c(-c3ccncc3)[nH]2)CC1
IC50 [3]: 15 nM

C[C@H](Nc1nccc(-n2c(-c3ccc(F)cc3)nc3nc(N4CCN(C)CC4)ccc32)n1)c1ccccc1
Inhibition [1]: 83% | IC50 [2]: 6 nM | IC50 [3]: 1 nM

C[C@H](Nc1cc(-c2[nH]c(C3(O)CCN(C)CC3)nc2-c2ccc(F)cc2)ccn1)c1ccccc1
Inhibition [1]: 42% | IC50 [2]: 7 nM | IC50 [3]: 3 nM

C[C@H](Nc1nccc(-n2cc(C3(O)CCN(C)CC3)nc2-c2ccc(F)cc2)n1)c1ccccc1
Inhibition [1]: 94% | IC50 [2]: 4 nM

C[C@H](Nc1nccc(-c2oc(C3(O)CCN(C)CC3)nc2-c2ccc(F)cc2)n1)c1ccccc1
Inhibition [1]: 19% | IC50 [2]: 11 nM | IC50 [3]: 8 nM
